Source: PubChem BioAssay (Johns Hopkins Ion Channel Center)
Kir21 inh: inhibitors of mouse Kir2.1 inward-rectifier potassium channel; P35561; HEK293-Kir2.1, FluxOR thallium flux fluorescence; stronger effect = lower value; B-score at 10 µM; hit rate 0.85% among 310,000; AID 1672;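 active = fluorescence ratio B-score at or below minus 3 SD of library scores, with starting-brightness B-score within 2 SD, cut at about -4.2 in these data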;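 also: channel flux triggered by added potassium and thallium sulfate stimulus; B-score of peak minus minimum fluorescence over baseline after thallium stimulus; more negative B-score means stronger Kir2.1 block with less thallium influx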
Target sequence (P35561 whole entry, looked up): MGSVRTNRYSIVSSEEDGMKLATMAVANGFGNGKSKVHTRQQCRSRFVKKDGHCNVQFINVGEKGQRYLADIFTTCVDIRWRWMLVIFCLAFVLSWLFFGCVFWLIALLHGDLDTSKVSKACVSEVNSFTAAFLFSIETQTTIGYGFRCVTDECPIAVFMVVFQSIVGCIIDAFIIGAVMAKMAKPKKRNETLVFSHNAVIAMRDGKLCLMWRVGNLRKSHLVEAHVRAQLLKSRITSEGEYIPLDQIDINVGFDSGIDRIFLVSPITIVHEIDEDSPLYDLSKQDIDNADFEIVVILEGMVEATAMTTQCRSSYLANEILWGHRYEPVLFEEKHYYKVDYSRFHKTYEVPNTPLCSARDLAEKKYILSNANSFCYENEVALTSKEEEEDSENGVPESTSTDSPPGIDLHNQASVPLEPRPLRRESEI
KCNQ1 pot: potentiates or activates the human KCNQ1 potassium channel; hit rate 0.35% among 310,000; CHO-K1 KCNQ1, thallium flux FluxOR fluorescence; stronger effect = higher value; B-score at 10 µM; P51787;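 active = fluorescence ratio B-score, a plate-corrected score, at least three library SD, with initial intensity B-score within 5 SD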
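Assay system: CHO-K1 cells stably expressing KCNQ1. Medium: assay buffer for compound exposure, DMSO matched across wells. Timing: 37 °C overnight plating, 90-min dark dye load, 20-min compound pretreatment. Signal: kinetic FluxOR fluorescence, 10 s baseline plus 110 s post-stimulus.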
KCNK9 inh-1: blocks the human KCNK9 two-pore domain potassium channel. HEK293 KCNK9, FluxOR thallium flux fluorescence; stronger effect = lower value. B-score at 10 µM. AID 488922. Q9NPC2. hit rate 1.2% among 310,000;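 active = ratio B-score over 3 SD below the library mean, with starting fluorescence within 5 SD of its mean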;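 also: negative B-score means less thallium flux so channel inhibition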
KCNQ1 block: inhibitors of human KCNQ1 potassium channel; P51787; CHO-K1 KCNQ1, FluxOR thallium flux fluorescence; stronger effect = higher value; B-score at 10 µM; hit rate 1.3% among 310,000; AID 2642;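 active = compounds whose thallium flux B-score, printed positive for inhibition, exceeds three library SD while starting fluorescence stays within three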;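 also: channel opened by potassium depolarization with thallium stimulus after 20 min compound exposure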
KCNK3 inh: human KCNK3 channel inhibition, primary screen; hit rate 0.84% among 340,000; O14649; CHO-KCNK3 thallium flux, FluxOR fluorescence; stronger effect = lower value; B-score at 10 µM; AID 602410;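 active = B-score under library mean minus 4 SD, starting fluorescence ratio at most library mean plus 5 SD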;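 also: more negative B-score means stronger inhibition of thallium flux through KCNK3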
hERG rescue: hERG (human) protection from proarrhythmic block | Q12809 | CHO-hERG, FluxOR thallium flux, dofetilide IC70 present | activation (rescue from dofetilide block), less the hit threshold, % at 10 µM | hit rate 0.51% among 310,000 | AID 1511;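 active = activation above the mean of controls blocked by dofetilide plus 5 SD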;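 also: thallium influx through hERG after potassium depolarization seen as dye fluorescence rise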
hERG ctr: counter-screen for Kir2.1 inhibitors: effect on human hERG | shares compounds with Kir21 inh | hERG-expressing cells, thallium flux | inhibition, % at 10 µM | hit rate 20% among 320 | AID 2236;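 also: host cells are CHO cells stably expressing hERG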
KCNK9 inh-2: tests whether Kir2.1 inhibitors also affect human KCNK9 | shares compounds with Kir21 inh | KCNK9-expressing cells, ion flux inhibition | inhibition, % at 10 µM | hit rate 5% among 320 | AID 2329
Kir21 ephys inh: inhibitors of mouse Kir2.1 potassium channel. shares compounds with Kir21 inh. Kir2.1 cells, automated patch-clamp current inhibition. inhibition, % at 25 µM. hit rate 71% among 320
* marks the source's active call; other numbers are inactive results; i = inactive; ? = inconclusive; . = no result given. Compounds with a hit are over-represented: about 3.7% of the library has one in this group of screens. Unless noted, no rule for the calls is given here.

SMILES	Kir21 inh	KCNQ1 pot	KCNK9 inh-1	KCNQ1 block	KCNK3 inh	hERG rescue	hERG ctr	KCNK9 inh-2	Kir21 ephys inh
CSc1ccc(CN2CCC(Cc3ccccc3)CC2)cc1	-16*	i	i	i	i	-8	67%*	i	33%*
N#CC(c1ccc(O)cc1)c1ncc(C(F)(F)F)cc1Cl (configuration not stated)	-7.3*	i	i	i	i	-6	i	i	54%*
Cc1cc(NC(=O)CSc2nc(CC(C)(C)C)nc3c2c(=O)n(C)c(=O)n3C)no1	3.6	i	i	i	i	-9	i	i	i
COc1ccc(/C=N/NC(=O)c2ccc3c(c2)OCO3)c(C(=O)O)c1OC	1.2	i	i	i	i	-5	.	.	.
Cc1cc(NC(=S)Nc2cccc3ccccc23)n[nH]1	0.21	i	i	i	i	-5	.	.	.
Cc1ccc(C)c(Cn2c3ccccc3c3cnn(CC(=O)NCCCN4CCCCC4)c(=O)c32)c1	-6.2*	i	i	i	i	-15	i	i	i
CN(C)CCN(Cc1ccccc1)C(=O)[C@H](Cc1ccccc1)N1C(=O)c2ccccc2C1=O	-6*	i	i	i	i	-7	i	i	i
COc1ccc(C(=O)Nc2c(C(C)(C)C)nn(C)c2C(C)(C)C)cc1	0	i	i	i	i	0	.	.	.
CC(=O)c1c(C)[nH]c(C(=O)OCC(=O)NCc2cccs2)c1C	.	.	.	.	i	.	.	.	.
O=C(Nc1ccc(Cl)cc1)Nc1nnc(-c2ccncc2)s1	-0.41	i	i	i	i	-11	.	.	.
Cc1ccnc(NC(=O)Cn2cc([N+](=O)[O-])cn2)c1	1.8	i	i	i	i	-10	.	.	.
CCn1c(SCc2cccc(C(F)(F)F)c2)nnc1-c1ccco1	-1.7	i	i	i	i	-11	.	.	.
Cc1[nH]nc2c1C(c1ccco1)C(C#N)=C(N)O2 (configuration not stated)	-2.2	i	i	i	i	-5	.	.	.
COc1ccc2nc(N)sc2c1	0.47	i	i	i	i	-13	.	.	.
CC1=CC(C)(C)N(C(=O)CSc2nnc(C)s2)c2ccc(C)cc21	-7.1*	i	i	i	i	-6	i	i	8.3%*
O=C(CCNC(=O)C1CCN(S(=O)(=O)c2ccc(F)cc2)CC1)NCc1cccnc1	-1.6	i	i	i	i	-9	.	.	.
